Reference: ChEMBL document CHEMBL2429849, “Substrate-based fragment identification for the development of selective, nonpeptidic inhibitors of striatal-enriched protein tyrosine phosphatase” (J Med Chem, 2013)
Active and inactive are the calls of the source. The rule behind the calls is not given here.

Key:
[1] = molecular target: T1, Tyrosine-protein phosphatase non-receptor type 2 (Homo sapiens, UniProt P17706); test: Inhibition of human TC-PTP using pNPP as substrate after 5 mins by spectrophotometric plate reader analysis
T1 sequence (P17706 whole entry): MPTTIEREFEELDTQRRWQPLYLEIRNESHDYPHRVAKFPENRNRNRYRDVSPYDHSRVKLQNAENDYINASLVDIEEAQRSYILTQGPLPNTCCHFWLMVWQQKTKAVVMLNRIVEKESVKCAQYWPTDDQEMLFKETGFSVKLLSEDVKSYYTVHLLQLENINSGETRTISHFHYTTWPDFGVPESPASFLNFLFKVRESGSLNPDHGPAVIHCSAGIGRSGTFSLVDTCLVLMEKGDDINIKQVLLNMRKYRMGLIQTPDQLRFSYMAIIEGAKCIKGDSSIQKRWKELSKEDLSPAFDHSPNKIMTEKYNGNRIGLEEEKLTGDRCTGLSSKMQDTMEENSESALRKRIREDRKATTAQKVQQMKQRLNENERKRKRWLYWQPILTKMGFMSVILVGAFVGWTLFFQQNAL
Outline: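 Selectivity assay using the STEP Ki protocol. Enzyme was preincubated 5 min at 27 °C with two- or three-fold inhibitor serial dilutions in DMSO, in imidazole/NaCl buffer at pH 7.0 with 0.01% Triton X-100 and 5 mM DTT. Reaction started with pNPP (500 μM in assay), read continuously at 405 nm for 20 min. Ki came from nonlinear regression of substrate-velocity curves, using this enzyme's pNPP KM; at least duplicate.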

[2] = molecular target: T2, Tyrosine-protein phosphatase non-receptor type 5 (Homo sapiens, UniProt P54829); test: Inhibition of human STEP using pNPP as substrate after 5 mins by spectrophotometric plate reader analysis
T2 sequence (P54829 whole entry): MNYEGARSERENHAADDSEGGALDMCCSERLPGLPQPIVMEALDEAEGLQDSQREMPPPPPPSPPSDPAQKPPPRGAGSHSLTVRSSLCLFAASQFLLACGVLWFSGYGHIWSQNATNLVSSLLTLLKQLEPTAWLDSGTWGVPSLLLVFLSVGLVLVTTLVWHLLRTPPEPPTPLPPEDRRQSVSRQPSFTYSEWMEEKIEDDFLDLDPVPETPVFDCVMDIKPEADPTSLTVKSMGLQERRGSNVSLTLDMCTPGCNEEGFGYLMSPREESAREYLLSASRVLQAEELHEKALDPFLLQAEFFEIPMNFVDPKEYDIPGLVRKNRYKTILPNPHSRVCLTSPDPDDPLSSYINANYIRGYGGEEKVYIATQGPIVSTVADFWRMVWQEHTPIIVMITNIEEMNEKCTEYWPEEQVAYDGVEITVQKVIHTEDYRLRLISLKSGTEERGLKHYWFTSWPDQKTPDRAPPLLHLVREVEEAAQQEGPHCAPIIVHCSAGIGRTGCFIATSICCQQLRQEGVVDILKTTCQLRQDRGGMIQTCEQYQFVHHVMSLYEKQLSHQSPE

[3] = molecular target: Receptor-type tyrosine-protein phosphatase F (Homo sapiens, UniProt P10586); test: Inhibition of human LAR using pNPP as substrate after 5 mins by spectrophotometric plate reader analysis
Outline: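 Enzyme preincubated 5 min at 27 °C with serially diluted inhibitor (from DMSO) in imidazole/NaCl buffer pH 7.0 with 0.01% Triton X-100 and 5 mM DTT. Started with pNPP (500 μM in assay) and read at 405 nm for 20 min. The pNPP KM was measured for each enzyme. Ki from nonlinear regression of substrate–velocity curves at several inhibitor levels; at least duplicate.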

Homo sapiens [4] = species: Homo sapiens; test: Selectivity ratio of Ki for human CD45 to Ki for human STEP
Outline: (§1)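 STEP, CD45, LAR and TC-PTP used pNPP (500 μM) in imidazole/NaCl pH 7.0 with Triton X-100, read at 405 nm for 20 min. MKP5 used DiFMUP in Tris-HCl pH 8.0. The enzyme's own pNPP KM was used in analysis; ratio of the Ki values.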

Homo sapiens [5] = species: Homo sapiens; test: Selectivity ratio of Ki for human LAR to Ki for human STEP; outline: as §1
[6] = molecular target: T3, Tyrosine-protein phosphatase non-receptor type 5 (Rattus norvegicus) (UniProt P35234); test: Inhibition of STEP in Sprague-Dawley rat embryo primary cortical neurons assessed as phosphorylation of Pyk2 at 0.1 to 10 uM after 1 hr by Western blot analysis; settings: Cerebral cortex neuron
T3 sequence (whole entry): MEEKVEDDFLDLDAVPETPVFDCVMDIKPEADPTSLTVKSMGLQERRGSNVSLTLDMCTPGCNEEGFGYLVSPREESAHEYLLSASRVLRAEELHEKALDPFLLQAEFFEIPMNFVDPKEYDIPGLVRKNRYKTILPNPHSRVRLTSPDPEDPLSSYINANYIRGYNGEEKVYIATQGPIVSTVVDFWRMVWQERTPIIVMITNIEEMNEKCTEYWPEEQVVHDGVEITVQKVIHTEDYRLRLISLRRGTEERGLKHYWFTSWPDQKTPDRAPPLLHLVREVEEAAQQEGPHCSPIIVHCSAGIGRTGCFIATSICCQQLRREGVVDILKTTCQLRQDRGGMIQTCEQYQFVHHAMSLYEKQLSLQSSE
Outline: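 E18 rat cortical neurons were trypsin-dissociated and plated on poly-D-lysine in Neurobasal with 2% B27, then grown 18–21 days at 37 °C. Compound was added at final 0, 0.1, 1 or 10 μM (0.1% DMSO) for 1 h at 37 °C. Cells were lysed in RIPA with protease/phosphatase inhibitors and protein measured by BCA. Phospho and total proteins were blotted by SDS-PAGE, with antibodies overnight at 4 °C and chemiluminescent detection.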

Receptor-type tyrosine-protein phosphatase F, sequence (P10586 whole entry): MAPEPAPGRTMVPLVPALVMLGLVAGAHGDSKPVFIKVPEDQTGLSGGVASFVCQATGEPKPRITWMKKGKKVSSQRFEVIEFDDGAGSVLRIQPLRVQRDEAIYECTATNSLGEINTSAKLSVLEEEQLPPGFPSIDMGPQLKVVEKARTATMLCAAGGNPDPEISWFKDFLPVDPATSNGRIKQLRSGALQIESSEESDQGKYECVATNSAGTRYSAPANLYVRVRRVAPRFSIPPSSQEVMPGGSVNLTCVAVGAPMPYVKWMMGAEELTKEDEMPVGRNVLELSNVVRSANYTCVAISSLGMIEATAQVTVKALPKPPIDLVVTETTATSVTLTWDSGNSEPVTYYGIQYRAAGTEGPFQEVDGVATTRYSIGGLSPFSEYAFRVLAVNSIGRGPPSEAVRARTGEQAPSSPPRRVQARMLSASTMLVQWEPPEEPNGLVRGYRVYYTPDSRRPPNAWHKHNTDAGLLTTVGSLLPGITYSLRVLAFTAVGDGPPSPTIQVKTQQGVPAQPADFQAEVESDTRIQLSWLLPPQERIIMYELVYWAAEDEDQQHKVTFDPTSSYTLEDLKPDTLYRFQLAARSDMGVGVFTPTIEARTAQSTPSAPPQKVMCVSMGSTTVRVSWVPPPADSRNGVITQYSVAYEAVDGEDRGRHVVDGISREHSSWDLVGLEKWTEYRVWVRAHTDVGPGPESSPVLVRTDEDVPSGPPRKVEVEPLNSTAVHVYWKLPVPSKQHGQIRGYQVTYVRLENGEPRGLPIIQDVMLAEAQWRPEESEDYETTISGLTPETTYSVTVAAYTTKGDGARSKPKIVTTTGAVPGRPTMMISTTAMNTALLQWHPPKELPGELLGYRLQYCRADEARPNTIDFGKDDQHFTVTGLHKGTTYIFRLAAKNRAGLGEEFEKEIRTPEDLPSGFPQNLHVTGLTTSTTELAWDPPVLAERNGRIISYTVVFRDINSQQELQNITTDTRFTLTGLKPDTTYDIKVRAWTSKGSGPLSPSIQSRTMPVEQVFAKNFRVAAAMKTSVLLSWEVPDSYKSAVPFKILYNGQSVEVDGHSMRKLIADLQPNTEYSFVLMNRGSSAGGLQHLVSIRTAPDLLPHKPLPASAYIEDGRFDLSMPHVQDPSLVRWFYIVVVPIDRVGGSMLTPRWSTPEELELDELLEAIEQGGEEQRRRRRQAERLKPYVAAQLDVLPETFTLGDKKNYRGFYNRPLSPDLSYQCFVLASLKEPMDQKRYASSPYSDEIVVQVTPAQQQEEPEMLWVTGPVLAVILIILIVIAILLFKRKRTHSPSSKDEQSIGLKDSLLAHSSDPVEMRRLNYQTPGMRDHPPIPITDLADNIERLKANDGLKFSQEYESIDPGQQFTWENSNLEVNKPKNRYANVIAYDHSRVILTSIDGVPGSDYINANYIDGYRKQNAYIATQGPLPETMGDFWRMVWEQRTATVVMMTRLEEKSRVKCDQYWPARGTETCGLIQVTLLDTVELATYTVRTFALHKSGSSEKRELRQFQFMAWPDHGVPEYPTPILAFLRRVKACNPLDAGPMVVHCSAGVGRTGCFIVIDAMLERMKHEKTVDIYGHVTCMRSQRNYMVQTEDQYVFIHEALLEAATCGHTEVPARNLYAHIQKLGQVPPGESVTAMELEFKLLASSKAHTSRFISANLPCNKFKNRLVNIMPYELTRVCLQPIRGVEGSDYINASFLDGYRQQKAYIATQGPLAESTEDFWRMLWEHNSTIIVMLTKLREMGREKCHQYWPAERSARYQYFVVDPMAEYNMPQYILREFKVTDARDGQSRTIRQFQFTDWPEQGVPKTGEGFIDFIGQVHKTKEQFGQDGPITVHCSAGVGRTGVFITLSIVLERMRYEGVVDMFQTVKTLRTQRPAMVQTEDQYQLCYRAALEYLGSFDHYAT

SMILES | Ki [1] [µM] | Ki [2] [µM] | Ki [3] [µM] | Ratio Ki (Homo sapiens [4]) | Ratio Ki (Homo sapiens [5]) | inhibition [6]
O=P(O)(O)[C@H](O)c1ccc(-c2cccc([C@@H](O)c3ccc(Cl)c(Cl)c3)c2)cc1 | 164 | 8.9 | 360 | 38 | 40 | Active
O=P(O)(O)[C@H](O)c1ccc(-c2cccc([C@H](O)c3ccc(Cl)c(Cl)c3)c2)cc1 | 170 | 7.8 | 390 | 35 | 50 | Active
